Assay outcomes from PubChem.
The list is not random: actives were taken first. Their share in the collection is about 1.3%.
aDG glyco up: alpha-DG glycosylation activation. 360,000 tested, 0.22% active. Pro5-aDG cells, alpha-DG glycosylation AlphaScreen (IIH6); 0% Pro5, 100% B10-LARGE cell signal. activation, % at 10 µM;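 active means activation of at least 8% versus controls, or a plate z-score of at least 8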;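 further: Pro5 are CHO cells carrying HIG-tagged alpha-DG that lacks glycosylation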
DDE Tn6 FP inh: disrupts Tn6 cyclic peptide binding to fibrin D-Dimer-E complex. 370,000 tested, 0.21% active. P02675. inhibition, % at 8.3 µM. Fibrin DD(E) TRITC-Tn6 fluorescence polarization displacement;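 active means inhibition above a per-campaign cutoff: mean of compounds within control limits plus 3 SD, cut at about 15% in these data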;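 further: 0% = median of all compound wells on the plate and 100% = blocking peptide control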
Target sequence (P02675 whole entry, looked up): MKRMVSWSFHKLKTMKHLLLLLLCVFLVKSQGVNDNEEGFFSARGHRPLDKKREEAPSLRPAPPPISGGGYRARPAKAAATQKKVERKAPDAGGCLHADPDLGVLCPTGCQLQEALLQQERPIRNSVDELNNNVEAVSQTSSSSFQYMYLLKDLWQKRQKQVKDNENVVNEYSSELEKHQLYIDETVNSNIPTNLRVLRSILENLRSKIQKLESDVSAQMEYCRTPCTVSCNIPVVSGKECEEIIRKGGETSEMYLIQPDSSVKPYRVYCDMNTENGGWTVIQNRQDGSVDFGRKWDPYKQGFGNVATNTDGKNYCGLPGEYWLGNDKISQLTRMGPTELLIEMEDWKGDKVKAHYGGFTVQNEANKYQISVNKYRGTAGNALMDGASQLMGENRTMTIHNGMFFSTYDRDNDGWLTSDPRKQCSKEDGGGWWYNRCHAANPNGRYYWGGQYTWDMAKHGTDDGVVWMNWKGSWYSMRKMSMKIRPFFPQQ
NRP1-CendR mod: modulators of CendR peptide binding to human neuropilin-1. O14786. FAM-RPARPAR peptide binding to NRP-1, fluorescence polarization. inhibition, % at 25 µM. 360,000 tested, 0.85% active. AID 602438;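 active means inhibition or corrected inhibition above about 18%, plus a signal ratio from 0.5 to 1.5, limit read from the data, passing the limit was not always enough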
Tn7 DDE FP: disrupts Tn7 cyclic peptide binding to fibrin D-Dimer-E complex; FP displacement of FITC-Tn7 peptide from fibrin DD(E); 0% = median of compound wells per plate; 370,000 tested, 0.13% active; inhibition, % at 8.3 µM; P02675;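 active means inhibition above the mean of compounds falling within the control limits plus 3 SD of them, cut at about 14% in these data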;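 further: 0% = plate median of compound wells and 100% = 10 µM Aha-Tn7 peptide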
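Assay system: human fibrin DD(E) protein / Input: 2 µM fibrin DD(E) / Benchmarks: high control of 10 µM Aha-Tn7 peptide / Measured by: fluorescence polarization of the labelled Tn7 tracer / Medium: Tris buffer with calcium and detergent, pH 7.8 / Timing: 10 min compound pre-incubation, 3 h probe incubation at room temperature / Repeats: one replicate per compound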
An asterisk follows results filed as active; ! = a repeat was not active.

What do the screens show for `CCOc1ccc(C(=O)NCC(=O)NCCSc2ccc(Br)cc2)cc1OCC`?
aDG glyco up: -0.1; DDE Tn6 FP inh: -7.4; NRP1-CendR mod: 23.3*; Tn7 DDE FP: -0.7

Results for CC(C)C(N)c1csc(NC(=O)Nc2cccc(C(F)(F)F)c2)n1 (configuration not stated) ?
aDG glyco up: 2.1; DDE Tn6 FP inh: -2.0; NRP1-CendR mod: 24.2*; Tn7 DDE FP: -6.8

How did Cc1ccc(C(=O)Nc2nc(=O)[nH]s2)cc1 do in these assays?
aDG glyco up: 0.5; DDE Tn6 FP inh: -0.1; NRP1-CendR mod: 17.2*!; Tn7 DDE FP: 2.4

How did CCCN(CC(=O)Nc1ccccc1C)C(=O)c1ccc(C2SCCS2)cc1 do in these assays?
aDG glyco up: 0.1; DDE Tn6 FP inh: 1.7; NRP1-CendR mod: 25.7*; Tn7 DDE FP: 0.5

What do the screens show for `O=[N+]([O-])c1ccc(-c2nc3ccc([N+](=O)[O-])cc3[nH]2)cc1`?
aDG glyco up: 0.6; DDE Tn6 FP inh: 11.9; NRP1-CendR mod: 35.8*; Tn7 DDE FP: -4.0

What do the screens show for `CC(=O)NCCn1ccc2ccccc21`?
aDG glyco up: -0.2; DDE Tn6 FP inh: -5.0; NRP1-CendR mod: 31.5*; Tn7 DDE FP: -5.2

What do the screens show for `COc1ccc(OC)c(-c2nnc(SCC(=O)N3CCCC3)o2)c1`?
aDG glyco up: 0.0; DDE Tn6 FP inh: -6.9; NRP1-CendR mod: 3.6; Tn7 DDE FP: -0.2

How did O=C(Nc1nnc(SCC(=O)N2CCCC2)s1)C1CC(=O)N(c2ccc(F)cc2)C1 (configuration not stated) do in these assays?
aDG glyco up: 0.1; DDE Tn6 FP inh: 2.8; NRP1-CendR mod: -7.8; Tn7 DDE FP: 0.9

Results for O=C(Cc1ccccc1)NCCc1cccc(Cl)c1 ?
aDG glyco up: -0.1; DDE Tn6 FP inh: -4.5; NRP1-CendR mod: 25.7*; Tn7 DDE FP: -3.7

Results for O=C(Nc1ccccc1)OCCN1C(=O)CCC12CCC(c1ccc(Cl)cc1)CC2 (configuration not stated) ?
DDE Tn6 FP inh: 13.0; Tn7 DDE FP: 7.3

How did Cc1ccccc1CN1C(=O)CS/C1=N/N=C/c1ccco1 do in these assays?
aDG glyco up: 0.0; DDE Tn6 FP inh: -5.5; NRP1-CendR mod: 29.0*; Tn7 DDE FP: -5.4

What do the screens show for `CN(C)S(=O)(=O)N1CCN(C(=O)N2CCCCCC2)CC1`?
aDG glyco up: 0.0; DDE Tn6 FP inh: -2.5; NRP1-CendR mod: -5.5; Tn7 DDE FP: -3.3

What do the screens show for `CC(C)(C)c1ccc(-c2cn(C[C@H](Cc3ccccc3)n3c(=O)c4ccccc4n3Cc3ccno3)nn2)cc1`?
DDE Tn6 FP inh: -3.9; Tn7 DDE FP: -1.4

What do the screens show for `COc1ccc(/C=N/NC(=O)c2cc(C34CC5CC(CC(C5)C3)C4)[nH]n2)cc1OC`?
aDG glyco up: -0.1; DDE Tn6 FP inh: -4.6; NRP1-CendR mod: 22.3*; Tn7 DDE FP: 2.4

How did COc1ccc(N2CCN(C(=O)C3CCN(S(=O)(=O)c4ccccc4)CC3)CC2)cc1 do in these assays?
aDG glyco up: -0.1; DDE Tn6 FP inh: 4.1; NRP1-CendR mod: 18.4; Tn7 DDE FP: -4.9

Results for CCN(CC(=O)Nc1cccc(C(C)=O)c1)S(=O)(=O)c1ccc(C)cc1 ?
aDG glyco up: 0.3; DDE Tn6 FP inh: 2.4; NRP1-CendR mod: 42.9*; Tn7 DDE FP: -4.5

Results for CCOc1ccc2nc3cc(N=Nc4ccc(N)nc4N)ccc3c(N)c2c1 ?
aDG glyco up: -0.1; NRP1-CendR mod: 50.1*

Results for C[C@H](CO)N1C[C@H](C)[C@@H](CN(C)C(=O)Nc2ccc3c(c2)OCO3)Oc2c(NS(=O)(=O)c3ccc(F)cc3)cccc2C1=O ?
aDG glyco up: -0.1; DDE Tn6 FP inh: -5.0; NRP1-CendR mod: 31.0*; Tn7 DDE FP: -0.7

How did Cc1ccc(C(=O)CN(CCC(=O)O)C(=O)c2ccncc2)cc1 do in these assays?
aDG glyco up: 0.0; DDE Tn6 FP inh: 1.4; NRP1-CendR mod: 21.8*; Tn7 DDE FP: -3.8

Results for Cn1c(-c2sc3cc(C(F)(F)F)cnc3c2-c2ccccn2)n[nH]c1=S ?
aDG glyco up: 0.1; DDE Tn6 FP inh: -11.8; NRP1-CendR mod: 25.3*; Tn7 DDE FP: -1.8

How did CCCCC1=CC2=CC(=O)C(C)(OC(=O)CC)C(=O)C2=CN1CCOC (configuration not stated) do in these assays?
aDG glyco up: 0.0; NRP1-CendR mod: -3.1

What do the screens show for `Cc1ccc(C(=O)CCC(=O)Nc2cccc(C(F)(F)F)c2)cc1C`?
aDG glyco up: -0.1; DDE Tn6 FP inh: -6.4; NRP1-CendR mod: 1.3; Tn7 DDE FP: -2.3

How did Cc1ccc(C(C)(C)C)cc1S(=O)(=O)Nc1nc2ccccc2nc1Cl do in these assays?
aDG glyco up: 0.0; DDE Tn6 FP inh: 0.4; NRP1-CendR mod: -5.0; Tn7 DDE FP: 2.6

Results for COc1ccccc1NS(=O)(=O)c1cc(N)ccc1N1CCOCC1 ?
aDG glyco up: -0.2; DDE Tn6 FP inh: -1.3; NRP1-CendR mod: -10.1; Tn7 DDE FP: 7.2

Results for c1ccc2c(c1)CCCN2Cc1nnc2n1CCCCC2 ?
aDG glyco up: -0.2; DDE Tn6 FP inh: -2.4; NRP1-CendR mod: 23.1*; Tn7 DDE FP: 11.7

What do the screens show for `O=C(Nc1ccc(Cl)cc1)c1cc(S(=O)(=O)Nc2ccccn2)ccc1Cl`?
aDG glyco up: -0.1; DDE Tn6 FP inh: -0.3; NRP1-CendR mod: 24.5*; Tn7 DDE FP: -1.9

What do the screens show for `COc1cccc(-n2nnc3c(=O)n(CC(=O)OCc4ccccc4)cnc32)c1`?
aDG glyco up: 0.0; DDE Tn6 FP inh: 2.7; NRP1-CendR mod: 26.0*; Tn7 DDE FP: 2.1

What do the screens show for `COc1ccc(S(=O)(=O)N/N=C\c2ccc3c(c2)OCO3)c(OC)c1`?
aDG glyco up: 0.0; DDE Tn6 FP inh: 0.8; NRP1-CendR mod: 30.4*; Tn7 DDE FP: -3.4

What do the screens show for `O=C(NCCC1=CCCCC1)c1ccc(=O)oc1`?
aDG glyco up: -0.4; DDE Tn6 FP inh: -2.8; NRP1-CendR mod: 51.2*; Tn7 DDE FP: -1.5

What do the screens show for `CCOC(=O)N1CCN(C(=O)c2cnn3c(C(F)F)cc(-c4ccc(C)cc4)nc23)CC1`?
aDG glyco up: 0.4; DDE Tn6 FP inh: -4.5; NRP1-CendR mod: 19.7*; Tn7 DDE FP: -1.8

What do the screens show for `O=C(CSc1nnc(-c2cccc(Cl)c2)n1Cc1ccco1)c1ccc(F)cc1`?
DDE Tn6 FP inh: -4.3; Tn7 DDE FP: -1.7

What do the screens show for `C[C@@H](C(=O)Nc1cccnc1)n1c(=O)[nH]c2ccccc2c1=O`?
aDG glyco up: -0.2; DDE Tn6 FP inh: 5.3; NRP1-CendR mod: 35.3*; Tn7 DDE FP: -0.2

What do the screens show for `O=C(Nc1cccc(Cl)c1)NC1CC2CCC(C1)N2Cc1ccco1` (configuration not stated)?
aDG glyco up: 0.7; DDE Tn6 FP inh: 2.2; NRP1-CendR mod: -2.3; Tn7 DDE FP: 0.9

Results for Cc1cccnc1CN1CCN(C(=O)c2cc(COc3ccc4ncccc4c3)on2)CC1 ?
aDG glyco up: 2.2; DDE Tn6 FP inh: -0.1; NRP1-CendR mod: -8.7; Tn7 DDE FP: -3.7

Results for CCCC1CC(=O)NC1(C(=O)OCC)C(=O)OCC (configuration not stated) ?
aDG glyco up: -0.1; DDE Tn6 FP inh: 5.3; NRP1-CendR mod: -7.1; Tn7 DDE FP: -3.6
